This passage reports Emax, Ki and EC50 results from ChEMBL document CHEMBL3576771, “Molecular determinants of biased agonism at the dopamine D₂ receptor” (J Med Chem, 2015).

The structures appear in SMILES notation. A value given as a limit tells only on which side of the number the result lay.

Assay [1] deals with T1, D(2) dopamine receptor (Homo sapiens, UniProt P14416). The assay can be described thus: Intrinsic activity at human dopamine D2L receptor expressed in HEK293 cells co-transfected with Galphai2 assessed as [35S]GTPgammaS binding after 30 mins by [35S]GTPgammaS incorporation assay relative to quinpirole. It counts as functional, cell-based. The settings on record: in the assay text read “after 75 mins” for “after 30 mins”. Put shortly:
(§1)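 Membranes from HEK293 cells cotransfected with D2L or D2S and PTX-insensitive Gαi2; 30 μg/mL protein, 10 μM GDP and compounds preincubated 30 min at 37 °C, then 0.10 nM [35S]GTPγS added for 75 min at 37 °C; filtration.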
(In general: GTPγS is a poorly hydrolysed GTP analogue; its binding reports G protein activation.)

For a further assay, the target named is T2, D(4) dopamine receptor (Homo sapiens, UniProt P21917).
T2 sequence (P21917 whole entry): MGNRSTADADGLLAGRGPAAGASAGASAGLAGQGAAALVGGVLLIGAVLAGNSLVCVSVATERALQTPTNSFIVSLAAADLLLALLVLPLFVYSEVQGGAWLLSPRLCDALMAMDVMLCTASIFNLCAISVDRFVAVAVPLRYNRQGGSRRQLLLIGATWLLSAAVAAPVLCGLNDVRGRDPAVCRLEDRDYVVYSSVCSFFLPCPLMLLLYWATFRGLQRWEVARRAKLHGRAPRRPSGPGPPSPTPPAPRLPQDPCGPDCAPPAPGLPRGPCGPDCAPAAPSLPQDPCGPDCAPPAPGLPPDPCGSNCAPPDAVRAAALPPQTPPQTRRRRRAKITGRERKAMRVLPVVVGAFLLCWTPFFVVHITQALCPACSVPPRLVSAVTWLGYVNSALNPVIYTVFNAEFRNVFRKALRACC
The assay can be described thus: Displacement of [3H]spiperone from human dopamine D4.4 receptor transfected in CHO cells after 1 hr by scintillation counting analysis. In kind it is cell-based.

In assay [2] the target is D(1A) dopamine receptor (Sus scrofa) (UniProt P50130). The assay can be described thus: Displacement of [3H]SCH23390 from porcine dopamine D1 receptor in striatal membranes after 1 hr by scintillation counting analysis. On the technique in general: Displacement assays read how much labelled ligand stays bound in the presence of the test substance.
D(1A) dopamine receptor (Sus scrofa), sequence (P50130 whole entry, looked up): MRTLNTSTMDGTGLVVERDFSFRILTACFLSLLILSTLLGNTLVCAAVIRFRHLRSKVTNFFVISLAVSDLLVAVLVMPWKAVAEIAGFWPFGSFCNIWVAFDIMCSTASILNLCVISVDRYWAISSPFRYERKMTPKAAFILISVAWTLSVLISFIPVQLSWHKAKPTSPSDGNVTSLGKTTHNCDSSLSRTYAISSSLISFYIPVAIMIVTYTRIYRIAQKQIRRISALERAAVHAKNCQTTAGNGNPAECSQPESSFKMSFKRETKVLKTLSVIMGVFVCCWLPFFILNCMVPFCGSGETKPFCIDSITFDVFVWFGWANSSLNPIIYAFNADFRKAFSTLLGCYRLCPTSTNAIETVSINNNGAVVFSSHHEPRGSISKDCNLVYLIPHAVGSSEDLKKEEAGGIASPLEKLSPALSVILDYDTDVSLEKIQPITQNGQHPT
In assay [3] the target is T1, D(2) dopamine receptor. The assay can be described thus: Intrinsic activity at human dopamine D2S receptor expressed in HEK293 cells co-transfected with Galpha0i assessed as [35S]GTPgammaS binding after 30 mins by [35S]GTPgammaS incorporation assay relative to quinpirole. It counts as functional, cell-based. Put shortly: (§2)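 HEK293 membranes cotransfected with D2L or D2S plus PTX-insensitive Gαo1; 30 μg/mL protein with compounds and 10 μM GDP preincubated 30 min, 37 °C; then 0.10 nM [35S]GTPγS for 30 min, 37 °C; GF/B filtration.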

In assay [4] the target is 5-hydroxytryptamine receptor 2A (Homo sapiens, UniProt P28223). The assay can be described thus: Displacement of [3H]ketanserin from human 5-HT2A receptor transfected in HEK293 cells by scintillation counting analysis. It counts as cell-based.
5-hydroxytryptamine receptor 2A, sequence (P28223 whole entry, the tested form may be a part): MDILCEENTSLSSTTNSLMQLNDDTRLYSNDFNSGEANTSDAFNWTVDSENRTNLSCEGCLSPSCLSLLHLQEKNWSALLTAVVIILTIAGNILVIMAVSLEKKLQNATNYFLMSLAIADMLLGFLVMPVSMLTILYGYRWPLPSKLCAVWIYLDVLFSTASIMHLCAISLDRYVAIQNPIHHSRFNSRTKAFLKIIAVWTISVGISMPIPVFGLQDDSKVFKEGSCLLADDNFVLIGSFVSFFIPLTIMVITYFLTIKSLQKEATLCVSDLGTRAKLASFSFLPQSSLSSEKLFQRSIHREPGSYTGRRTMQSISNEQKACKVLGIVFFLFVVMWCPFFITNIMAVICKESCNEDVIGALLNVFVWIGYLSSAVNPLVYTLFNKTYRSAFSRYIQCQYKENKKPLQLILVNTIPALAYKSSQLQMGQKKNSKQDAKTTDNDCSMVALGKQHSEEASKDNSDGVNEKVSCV
Assay [5] has as its target T1, D(2) dopamine receptor. The assay can be described thus: Agonist activity at ARMS2-PK2-tagged human dopamine D2S receptor expressed in HEK293 cells co-expressing (EA)-tagged beta arrestin fusion protein assessed as recruitment of beta-arrestin-2 after 5 hrs by chemiluminescence assay relative to quinpirole. In kind it is cell-based. Put shortly:
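Transient transfection of D2S (ProLink-tagged) into HEK293 cells stably expressing EA-tagged β-arrestin-2; 5000 cells seeded, 24 h.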

Assay [6] is described as follows: Displacement of [3H]prazosin from poricne cerebral cortex alpha1 adrenergic receptor by scintillation counting analysis. In kind it is tissue-based, Sus scrofa.
Assay [7] is described as follows: Displacement of [3H]WAY100635 from poricne cerebral cortex 5-HT1A receptor by scintillation counting analysis. It counts as tissue-based, Sus scrofa.
For assay [8], the target named is T1, D(2) dopamine receptor. The assay can be described thus: Displacement of [3H]spiperone from human dopamine D2S receptor transfected in CHO cells after 1 hr by scintillation counting analysis. It counts as cell-based.
For a further assay, the target named is D(3) dopamine receptor (Homo sapiens, UniProt P35462). The assay can be described thus: Displacement of [3H]spiperone from human dopamine D3 receptor transfected in CHO cells after 1 hr by scintillation counting analysis. It counts as cell-based.
D(3) dopamine receptor, sequence (P35462 whole entry): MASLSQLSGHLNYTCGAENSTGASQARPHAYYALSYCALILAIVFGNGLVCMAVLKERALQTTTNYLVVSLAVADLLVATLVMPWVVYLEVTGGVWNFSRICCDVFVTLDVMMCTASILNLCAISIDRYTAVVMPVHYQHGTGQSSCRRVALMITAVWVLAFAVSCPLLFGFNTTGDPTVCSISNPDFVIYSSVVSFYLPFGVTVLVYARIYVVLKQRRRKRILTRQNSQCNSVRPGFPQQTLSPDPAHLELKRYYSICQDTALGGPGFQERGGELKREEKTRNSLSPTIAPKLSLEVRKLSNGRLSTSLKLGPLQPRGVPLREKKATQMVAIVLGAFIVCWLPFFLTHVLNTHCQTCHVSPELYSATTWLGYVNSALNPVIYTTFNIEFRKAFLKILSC
A further assay has as its target D(1A) dopamine receptor (Homo sapiens, UniProt P21728). The assay can be described thus: Displacement of [3H]SCH23390 from human dopamine D1 receptor transfected in HEK293 cells after 1 hr by scintillation counting analysis. In kind it is cell-based.
The target of assay [9] is T1, D(2) dopamine receptor. The assay can be described thus: Intrinsic activity at human dopamine D2S receptor expressed in HEK293 cells co-transfected with Galphai2 assessed as [35S]GTPgammaS binding after 30 mins by [35S]GTPgammaS incorporation assay relative to quinpirole. The settings on record: in the assay text read “after 75 mins” for “after 30 mins”. In kind it is functional, cell-based. Put shortly: as §1

Assay [10] deals with T1, D(2) dopamine receptor. The assay can be described thus: Intrinsic activity at human dopamine D2L receptor expressed in HEK293 cells co-transfected with Galpha0i assessed as [35S]GTPgammaS binding after 30 mins by [35S]GTPgammaS incorporation assay. In kind it is functional, cell-based.
For assay [11], the target named is T1, D(2) dopamine receptor. The assay can be described thus: Agonist activity at ARMS2-PK2-tagged human dopamine D2S receptor expressed in HEK293 cells co-expressing (EA)-tagged beta arrestin fusion protein assessed as recruitment of beta-arrestin-2 after 5 hrs by chemiluminescence assay. In kind it is cell-based.
Assay [12] has as its target T1, D(2) dopamine receptor. The assay can be described thus: Intrinsic activity at human dopamine D2S receptor expressed in HEK293 cells co-transfected with Galpha0i assessed as [35S]GTPgammaS binding after 30 mins by [35S]GTPgammaS incorporation assay. It counts as functional, cell-based.
Assay [13] has as its target T1, D(2) dopamine receptor. The assay can be described thus: Displacement of [3H]spiperone from human dopamine D2L receptor transfected in CHO cells after 1 hr by scintillation counting analysis. It counts as cell-based.
In the next assay the target is D(1B) dopamine receptor (Homo sapiens, UniProt P21918). The assay can be described thus: Displacement of [3H]SCH23390 from human dopamine D5 receptor transfected in HEK293 cells after 1 hr by scintillation counting analysis. It counts as cell-based.
D(1B) dopamine receptor, sequence (P21918 whole entry): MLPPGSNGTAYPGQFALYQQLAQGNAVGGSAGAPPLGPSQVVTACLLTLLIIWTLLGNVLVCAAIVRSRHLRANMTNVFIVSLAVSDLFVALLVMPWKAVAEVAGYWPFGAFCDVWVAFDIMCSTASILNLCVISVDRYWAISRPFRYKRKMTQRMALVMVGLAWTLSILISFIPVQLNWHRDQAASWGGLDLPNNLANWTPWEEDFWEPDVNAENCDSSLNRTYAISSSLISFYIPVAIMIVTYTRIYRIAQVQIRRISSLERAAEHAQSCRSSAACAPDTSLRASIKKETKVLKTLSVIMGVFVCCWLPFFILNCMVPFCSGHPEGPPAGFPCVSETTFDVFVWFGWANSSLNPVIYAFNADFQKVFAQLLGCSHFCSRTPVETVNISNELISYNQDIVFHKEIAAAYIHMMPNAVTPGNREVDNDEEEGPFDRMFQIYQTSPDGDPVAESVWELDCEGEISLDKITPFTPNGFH
Assay [14] addresses T1, D(2) dopamine receptor. The assay can be described thus: Intrinsic activity at human dopamine D2L receptor expressed in HEK293 cells co-transfected with Galpha0i assessed as [35S]GTPgammaS binding after 30 mins by [35S]GTPgammaS incorporation assay relative to quinpirole. In kind it is functional, cell-based. Put shortly: as §2
The target in assay [15] is T1, D(2) dopamine receptor. The assay can be described thus: Intrinsic activity at human dopamine D2S receptor expressed in HEK293 cells co-transfected with Galphai2 assessed as [35S]GTPgammaS binding after 30 mins by [35S]GTPgammaS incorporation assay. In kind it is functional, cell-based.
Assay [16] addresses T1, D(2) dopamine receptor. The assay can be described thus: Intrinsic activity at human dopamine D2L receptor expressed in HEK293 cells co-transfected with Galphai2 assessed as [35S]GTPgammaS binding after 30 mins by [35S]GTPgammaS incorporation assay. It counts as functional, cell-based.

Broadly, the Emax is the size of the effect at its maximum, as opposed to the concentration needed. One may read the Ki as a dissociation constant, usually derived from enzyme kinetics or from competition with a known ligand. A higher Ki goes with weaker binding. One may read the EC50 as the concentration needed to bring the measured effect to its halfway point.

D(1A) dopamine receptor, sequence (P21728 whole entry): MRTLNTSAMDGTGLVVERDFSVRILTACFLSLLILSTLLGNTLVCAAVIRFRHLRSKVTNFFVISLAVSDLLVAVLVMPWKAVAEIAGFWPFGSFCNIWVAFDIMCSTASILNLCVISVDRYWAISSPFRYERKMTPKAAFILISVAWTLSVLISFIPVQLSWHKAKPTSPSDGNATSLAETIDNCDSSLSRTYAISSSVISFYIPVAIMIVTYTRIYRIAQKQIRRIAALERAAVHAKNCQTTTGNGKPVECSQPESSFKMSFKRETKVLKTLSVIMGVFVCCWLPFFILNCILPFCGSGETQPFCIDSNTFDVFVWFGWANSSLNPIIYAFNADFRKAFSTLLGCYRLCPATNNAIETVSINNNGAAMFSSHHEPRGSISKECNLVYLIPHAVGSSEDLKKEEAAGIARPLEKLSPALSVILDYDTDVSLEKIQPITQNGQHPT
T1 sequence (P14416 whole entry): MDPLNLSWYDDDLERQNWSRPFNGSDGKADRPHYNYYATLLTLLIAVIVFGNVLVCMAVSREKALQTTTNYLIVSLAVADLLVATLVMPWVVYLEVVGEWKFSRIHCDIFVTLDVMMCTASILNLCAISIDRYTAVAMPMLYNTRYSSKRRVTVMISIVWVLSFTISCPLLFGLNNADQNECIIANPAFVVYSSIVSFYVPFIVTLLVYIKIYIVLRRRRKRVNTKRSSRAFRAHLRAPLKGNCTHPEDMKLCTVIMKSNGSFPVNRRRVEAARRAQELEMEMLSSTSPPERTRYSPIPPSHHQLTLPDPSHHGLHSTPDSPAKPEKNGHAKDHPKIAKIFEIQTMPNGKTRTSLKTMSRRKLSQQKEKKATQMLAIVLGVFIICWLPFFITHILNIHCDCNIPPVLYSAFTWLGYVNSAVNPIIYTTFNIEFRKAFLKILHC

`C#CC1=CC[C@H](N(CCC)CCCCNC(=O)c2ccc(-c3ccccc3)cc2)CC1`: the maximal effect (Emax) at D(2) dopamine receptor [1] came out at 73%; at D(2) dopamine receptor [3], 100%; on D(2) dopamine receptor [5] it was 93%. The inhibition constant Ki is 60 nM on D(4) dopamine receptor; 18000 nM in assay [2]; 28000 nM in [4]; 1800 nM in assay [6]; 110 nM in [7].
Take `CCCCn1cc(CCCOc2ccc(C(=O)NCCCCN(CCC)[C@H]3CCc4c(O)cccc4C3)cc2OC)nn1`: the maximal response (Emax) on D(2) dopamine receptor [1] amounted to 99%; on D(2) dopamine receptor [3] it was 110%; at D(2) dopamine receptor [9] it was 97%; at D(2) dopamine receptor [5], 94%; at D(2) dopamine receptor [14], 90%. Also, the Ki at D(2) dopamine receptor [8] came out at 0.54 nM; at D(4) dopamine receptor it was 9.4 nM; at D(3) dopamine receptor it was 0.21 nM; at D(1A) dopamine receptor it was 2900 nM; in [4] it was 710 nM; at D(2) dopamine receptor [13] it was 0.47 nM. The Ki in assay [6] turned out to be 85 nM; on D(1B) dopamine receptor it was 700 nM; in [7], 22 nM. Besides, the EC50 at D(2) dopamine receptor [10] turned out to be 3.1 nM; at D(2) dopamine receptor [11], 1.4 nM; on D(2) dopamine receptor [12], 2.1 nM; on D(2) dopamine receptor [15], 4 nM; at D(2) dopamine receptor [16] it was 2.9 nM.
As for `CCCCn1cc(CCCOc2ccc(C(=O)NCCCCN(CCC)[C@@H]3CCc4c(O)cccc4C3)cc2OC)nn1`, the Emax was less than 5% on D(2) dopamine receptor [1]; 27% at D(2) dopamine receptor [3]; less than 5% at D(2) dopamine receptor [9]; 56% on D(2) dopamine receptor [5]; 36% on D(2) dopamine receptor [14]. Besides, the Ki at D(2) dopamine receptor [8] came to 30 nM; on D(4) dopamine receptor, 290 nM; at D(3) dopamine receptor it was 1.2 nM; on D(1A) dopamine receptor, 23000 nM; in assay [4] it was 1000 nM; at D(2) dopamine receptor [13], 18 nM. The inhibitory constant (Ki) in assay [6] is 480 nM; at D(1B) dopamine receptor it was 21000 nM; in assay [7], 200 nM. The EC50 stood at 530 nM on D(2) dopamine receptor [10], 30 nM on D(2) dopamine receptor [11] and 830 nM at D(2) dopamine receptor [12].
As for `C#CC1=CC[C@@H](N(CCC)CCCCNC(=O)c2ccc(-c3ccccc3)cc2)CC1`, the Ki at D(4) dopamine receptor was determined as 30 nM; in assay [2], 13000 nM; in assay [4] it was 9000 nM; in assay [6] it was 620 nM; in assay [7], 160 nM. Moreover, the Emax on D(2) dopamine receptor [3] turned out to be 104%; at D(2) dopamine receptor [9], 100%; at D(2) dopamine receptor [5], 93%; at D(2) dopamine receptor [14], 92%.
On to `CCCCn1cc(CCCOc2ccc(C(=O)NCCCCN(CCC)CCc3ccc(O)c4[nH]c(=O)ccc34)cc2OC)nn1`, for which the maximum response (Emax) at D(2) dopamine receptor [1] is 84%; on D(2) dopamine receptor [3] it was 87%; at D(2) dopamine receptor [9], 85%; on D(2) dopamine receptor [5], 86%; at D(2) dopamine receptor [14], 82%. Moreover, the inhibitory constant (Ki) at D(2) dopamine receptor [8] is 53 nM; at D(4) dopamine receptor, 800 nM; at D(3) dopamine receptor, 1.6 nM; on D(1A) dopamine receptor, 4600 nM; in [4], 3600 nM; at D(2) dopamine receptor [13], 24 nM. In addition, the Ki was found to be 2400 nM in [6], 25000 nM at D(1B) dopamine receptor and 2800 nM in assay [7]. In addition, the EC50 came to 3800 nM at D(2) dopamine receptor [10]; 140 nM on D(2) dopamine receptor [11]; 980 nM on D(2) dopamine receptor [12]; 1700 nM on D(2) dopamine receptor [15]; 7300 nM at D(2) dopamine receptor [16].
As for `C#CC1=CC[C@H](N(CCC)CCCCNC(=O)c2ccc(OCCCc3cn(CCCC)nn3)c(OC)c2)CO1`, the Emax on D(2) dopamine receptor [1] was determined as 84%; at D(2) dopamine receptor [3], 108%; at D(2) dopamine receptor [9] it was 89%; on D(2) dopamine receptor [5] it was 101%; on D(2) dopamine receptor [14], 88%. Further, the inhibitory constant (Ki) at D(2) dopamine receptor [8] worked out at 10 nM; at D(4) dopamine receptor, 180 nM; at D(3) dopamine receptor, 2.2 nM; at D(1A) dopamine receptor it was 3900 nM; in [4] it was 14000 nM; at D(2) dopamine receptor [13], 4.9 nM. Also, the Ki in assay [6] was 860 nM; at D(1B) dopamine receptor it was 48000 nM; in assay [7], 810 nM. Further, the EC50 at D(2) dopamine receptor [10] was found to be 90 nM; at D(2) dopamine receptor [11], 480 nM; on D(2) dopamine receptor [12], 410 nM; at D(2) dopamine receptor [15], 2900 nM; at D(2) dopamine receptor [16], 1900 nM.
With `C#CC1=CC[C@@H](N(CCC)CCCCNC(=O)c2ccc(OCCCc3cn(CCCC)nn3)c(OC)c2)CO1`, the Emax was determined as 61% on D(2) dopamine receptor [1]; 92% at D(2) dopamine receptor [3]; 94% at D(2) dopamine receptor [9]; 88% at D(2) dopamine receptor [5]; 99% on D(2) dopamine receptor [14]. Besides, the Ki is 2.9 nM on D(2) dopamine receptor [8]; 30 nM at D(4) dopamine receptor; 0.63 nM at D(3) dopamine receptor; 2600 nM on D(1A) dopamine receptor; 8000 nM in [4]; 1.6 nM on D(2) dopamine receptor [13]. Also, the results for the inhibition constant Ki (in assay [6]; at D(1B) dopamine receptor; in assay [7]) were 1000 nM, 24000 nM and 130 nM, respectively. For the same compound, the half-maximal effective concentration (EC50) came out at 52 nM on D(2) dopamine receptor [10]; 380 nM at D(2) dopamine receptor [11]; 110 nM at D(2) dopamine receptor [12]; 660 nM on D(2) dopamine receptor [15]; 28 nM on D(2) dopamine receptor [16].
